Assay results taken from ChEMBL document CHEMBL4609986 (Bioorg Med Chem, 2020).

How the values were obtained:
[1] = biological target: T1, Dual specificity tyrosine-phosphorylation-regulated kinase 1A (Homo sapiens, UniProt Q13627); assay: Inhibition of human DYRK1A transfected in HEK293T cells co-transfected with Renilla plasmid, pGL3-NFAT and NFATc1 assessed as derepression of NFAT-dependent luciferase activity measured after 48 hrs by luciferase assay; format: cell-based, HEK-293T
Summary of the method: (§1)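 HEK293T cells transfected with PEI using DYRK1A, Renilla plasmid, IL-2-based pGL3-NFAT firefly reporter and NFATc1. Next day the same transfected population was split into 96-well plates; 6 h later cells were treated for 48 h (11-point dose curve, n = 4), then lysed. EC50 from firefly/Renilla ratio, 4-parameter agonist fit. CC50 from loss of constitutive Renilla signal, 4-parameter inhibitor fit.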

[2] = (§2) Cytotoxicity against human HEK293T cells transfected with DYRK1A co-tranfected with Renilla plasmid, pGL3-NFAT and NFATc1 assessed as reduction in luciferase activity by measuring cell number; format: cell-based, HEK-293T; summary of the method: as §1
[3] = species: Homo sapiens; assay: Selectivity index, ratio of CC50 for human HEK293T cells transfected with DYRK1A co-tranfected with Renilla plasmid, pGL3-NFAT and NFATc1 assessed as reduction in luciferase activity by measuring cell number to EC50 for human DYRK1A transfected in HEK293T cells co-transfected with Renilla plasmid, pGL3-NFAT and NFATc1 assessed as derepression of NFAT-dependent luciferase activity measured after 48 hrs by luciferase assay; format: cell-based; summary of the method: as §1
[4] = biological target: T1, Dual specificity tyrosine-phosphorylation-regulated kinase 1A; assay: Inhibition of DYRK1A in human pancreatic islets assessed as induction of pancreatic beta-cells replication measured after 48 hrs by Hoechst 33342 staining based analysis
Summary of the method: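 Human islets (85-95% purity) rested 12 h in low-glucose DMEM with 10% FBS and 20 nM exendin-4. Dispersed to single cells and plated on 804G-conditioned-matrix 384-well plates for 48 h. Treated 48 h, then fixed with 4% PFA. Stained with anti-insulin, anti-Ki-67 and 4 μM Hoechst 33342; Ki67+Insulin+/Insulin+ scored by high-content imaging against per-plate cutoffs.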

[5] = tested on: HEK-293T; assay: as §2; format: cell-based; settings: hek-293t; summary of the method: as §1
[6] = Cytotoxicity against mouse R7T1 cells assessed as reduction in cell viability measured after 48 hrs by Hoechst 33342 staining based analysis
Summary of the method: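 Mouse R7T1 β-cells cultured in high-glucose DMEM with 10% FBS, doxycycline and pyruvate, plated at 25,000 cells/well. Treated in quadruplicate 6 h later (0.169–10,000 nM) for 48 h. Cells fixed in paraformaldehyde and stained with 4 μM Hoechst 33342; nuclei counted by high-content imaging.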

[7] = Selectivity index, ratio of CC50 for mouse R7T1 cells assessed as reduction in cell viability measured after 48 hrs by Hoechst 33342 staining based analysis to MEC for inhibition of DYRK1A in human pancreatic islets assessed as induction of pancreatic beta-cells replication measured after 48 hrs by Hoechst 33342 staining based analysis

SMILES	EC50 [1] [nM]	CC50 [2] [nM]	Ratio CC50/EC50 [3]	MEC [4] [nM]	CC50 [5] [nM]	CC50 [6] [nM]	Selectivity Index [7]
CCCCCNC(=O)c1cnc2ccc(-c3cc(Cl)c(O)c(Cl)c3)nc2c1N[C@H]1CC[C@H](CN(C)C)CC1	5	19	4				
CCNC(=O)c1cnc2ccc(-c3cc(Cl)c(O)c(Cl)c3)nc2c1N[C@H]1CC[C@H](CN(C)C)CC1	6	39	7				
CCOC(=O)c1cnc2ccc(-c3ccnc(N)c3)nc2c1N[C@H]1CC[C@H](CN2CCCC2)CC1	108	756	7				
CCOC(=O)c1cnc2ccc(-c3cc(Cl)c(O)c(Cl)c3)nc2c1N[C@H]1CC[C@H](CNC(C)=O)CC1	15		217	68	3340	1020	15
CCOC(=O)c1cnc2ccc(-c3cc(Cl)c(O)c(Cl)c3)nc2c1N1CCC(C)CC1	123	> 10000	> 82				
CCOC(=O)c1cnc2ccc(-c3ccc(O)nc3)nc2c1N[C@H]1CC[C@H](CN(C)C)CC1	1340	> 10000	> 7.5				
CC(=O)c1cnc2ccc(-c3cc(Cl)c(O)c(Cl)c3)nc2c1N[C@H]1CC[C@H](C(N)=O)CC1	11	1660	153	125		231	1.8
CCOC(=O)c1cnc2ccc(-c3cc(Cl)c(O)c(Cl)c3)nc2c1N[C@H]1CC[C@H](CN2CCOCC2)CC1	7	491	71				
CCOC(=O)c1cnc2ccc(-c3cc(Cl)c(O)c(Cl)c3)nc2c1N1CCNCC1	73	10000	> 137	250		> 10000	>40
CCOC(=O)c1cnc2ccc(-c3cc(Cl)cc(Cl)c3)nc2c1N[C@H]1CC[C@H](CN(C)C)CC1	> 10000	> 10000					
CCOC(=O)c1cnc2ccc(-c3cc(Cl)c(O)c(Cl)c3)nc2c1N1CCOCC1	105	3680	35				
CN(C)C[C@H]1CC[C@H](Nc2c(C(=O)N(C)C)cnc3ccc(-c4cc(Cl)c(O)c(Cl)c4)nc23)CC1	354		> 28		> 10000		
CCOC(=O)c1cnc2ccc(-c3cc(Cl)c(O)c(Cl)c3)nc2c1N[C@H]1CC[C@H](C)CC1	> 10000	> 10000					
CCOC(=O)c1cnc2ccc(-c3ccc(N)cc3)nc2c1N[C@H]1CC[C@H](CN(C)C)CC1	2100	> 10000	> 5				
CCOC(=O)c1cnc2ccc(-c3cc(Cl)c(O)c(Cl)c3)nc2c1N1CCCCC1	203	3460	17				
CCOC(=O)c1cnc2ccc(-c3ccnc(N)c3)nc2c1N[C@H]1CC[C@H](CN2CCCCC2)CC1	114	1350	12				
CCOC(=O)c1cnc2ccc(-c3ccc(C(=O)O)cc3)nc2c1N[C@H]1CC[C@H](CN(C)C)CC1	990	> 10000	> 10				
CN(C)C[C@H]1CC[C@H](Nc2c(C#N)cnc3ccc(-c4cc(Cl)c(O)c(Cl)c4)nc23)CC1	45		> 220	10	> 10000	160	16
CCOC(=O)c1cnc2ccc(-c3ccnc(C)c3)nc2c1N[C@H]1CC[C@H](CN(C)C)CC1		> 10000	> 7				
CCOC(=O)c1cnc2ccc(-c3ccnc(O)c3)nc2c1N[C@H]1CC[C@H](CN(C)C)CC1	383	2360	6				
CCCNC(=O)c1cnc2ccc(-c3cc(Cl)c(O)c(Cl)c3)nc2c1N[C@H]1CC[C@H](CN(C)C)CC1	6	38	7				

SMILES	EC50 [1] [nM]	CC50 [2] [nM]	Ratio CC50/EC50 [3]	MEC [4] [nM]	CC50 [5] [nM]	CC50 [6] [nM]	Selectivity Index [7]
NC(=O)[C@H]1CC[C@H](Nc2c(CO)cnc3ccc(-c4cc(Cl)c(O)c(Cl)c4)nc23)CC1	678	> 10000	> 15				
CCOC(=O)c1cnc2ccc(-c3cc(C)c(O)c(C)c3)nc2c1N[C@H]1CC[C@H](CN(C)C)CC1	12		> 842	250	> 10000	> 10000	>40
CCNC(=O)c1cnc2ccc(-c3ccnc(N)c3)nc2c1N[C@H]1CC[C@H](CN(C)C)CC1	46		> 216	> 500	> 10000	330	
CCOC(=O)c1cnc2ccc(-c3cc(Cl)c(O)c(Cl)c3)nc2c1N[C@H]1CC[C@H](C(N)=O)CC1	1250	> 10000	> 8				
CN(C)C[C@H]1CC[C@H](Nc2c(C(N)=O)cnc3ccc(-c4cc(Cl)c(O)c(Cl)c4)nc23)CC1	15	69	4				
CCCCNC(=O)c1cnc2ccc(-c3cc(Cl)c(O)c(Cl)c3)nc2c1N[C@H]1CC[C@H](CN2CCOCC2)CC1	4	79	18				
CC(=O)NC[C@H]1CC[C@H](Nc2c(CO)cnc3ccc(-c4cc(Cl)c(O)c(Cl)c4)nc23)CC1	16		71	500	1140	1710	3.4
CCOC(=O)c1cnc2ccc(-c3cc(C)nc(C)c3)nc2c1N[C@H]1CC[C@H](CN(C)C)CC1	> 10000	> 10000					
CN(C)C[C@H]1CC[C@H](Nc2c(C(=O)N3CCOCC3)cnc3ccc(-c4cc(Cl)c(O)c(Cl)c4)nc23)CC1	641		> 16		> 10000		
CCCCNC(=O)c1cnc2ccc(-c3cc(Cl)c(O)c(Cl)c3)nc2c1N[C@H]1CC[C@H](C(N)=O)CC1	175		39	125	6850	1790	14
CCOC(=O)c1cnc2ccc(-c3cc(Cl)c(O)c(Cl)c3)nc2c1N[C@H]1CC[C@H](N)CC1	9	44	5				
NC(=O)C[C@H]1CC[C@H](Nc2c(CO)cnc3ccc(-c4cc(Cl)c(O)c(Cl)c4)nc23)CC1	74	1970	27	500		1080	2.2
CCOC(=O)c1cnc2ccc(-c3cc(Cl)c(O)c(Cl)c3)nc2c1N[C@H]1CC[C@H](C(=O)N2CCOCC2)CC1	97	3010	21	250		2080	8.3
CC(C)CNC(=O)c1cnc2ccc(-c3cc(Cl)c(O)c(Cl)c3)nc2c1N[C@H]1CC[C@H](CN(C)C)CC1	6	16	3				
CC(C)CCNC(=O)c1cnc2ccc(-c3cc(Cl)c(O)c(Cl)c3)nc2c1N[C@H]1CC[C@H](CN(C)C)CC1	3	21	8				
CCOC(=O)c1cnc2ccc(-c3ccnc(N)c3)nc2c1N[C@H]1CC[C@H](CN(C)C)CC1	59	1130	19	22		328	15
CCOC(=O)c1cnc2ccc(-c3ccc(C(N)=O)cc3)nc2c1N[C@H]1CC[C@H](CN(C)C)CC1	4660	> 10000	> 2				
CCOC(=O)c1cnc2ccc(-c3cc(Cl)c(O)c(Cl)c3)nc2c1Nc1ccc(CN(C)C)cc1	26	3790	146	31		226	7.3
CNC(=O)c1cnc2ccc(-c3cc(Cl)c(O)c(Cl)c3)nc2c1N[C@H]1CC[C@H](CN(C)C)CC1	6	36	6				
CCOC(=O)c1cnc2ccc(-c3cc(Cl)c(O)c(Cl)c3)nc2c1N[C@H]1CC[C@H](CO)CC1	100	2670	27	250		785	3.1
CCOC(=O)c1cnc2ccc(-c3ccc(O)cc3)nc2c1N[C@H]1CC[C@H](CN(C)C)CC1	300		> 33		> 10000		
